Activity calls are given as the source filed them. The rule behind the calls is not given here.
Experiments:
[1] = target: T1, Rap guanine nucleotide exchange factor 4 (Homo sapiens, UniProt Q8WZA2); assay: Competitive inhibition of Epac2 using fluorescent nucleotide analog 8-NBD-cAMP by fluorescence analysis
Target sequence in this assay (Q8WZA2 whole entry): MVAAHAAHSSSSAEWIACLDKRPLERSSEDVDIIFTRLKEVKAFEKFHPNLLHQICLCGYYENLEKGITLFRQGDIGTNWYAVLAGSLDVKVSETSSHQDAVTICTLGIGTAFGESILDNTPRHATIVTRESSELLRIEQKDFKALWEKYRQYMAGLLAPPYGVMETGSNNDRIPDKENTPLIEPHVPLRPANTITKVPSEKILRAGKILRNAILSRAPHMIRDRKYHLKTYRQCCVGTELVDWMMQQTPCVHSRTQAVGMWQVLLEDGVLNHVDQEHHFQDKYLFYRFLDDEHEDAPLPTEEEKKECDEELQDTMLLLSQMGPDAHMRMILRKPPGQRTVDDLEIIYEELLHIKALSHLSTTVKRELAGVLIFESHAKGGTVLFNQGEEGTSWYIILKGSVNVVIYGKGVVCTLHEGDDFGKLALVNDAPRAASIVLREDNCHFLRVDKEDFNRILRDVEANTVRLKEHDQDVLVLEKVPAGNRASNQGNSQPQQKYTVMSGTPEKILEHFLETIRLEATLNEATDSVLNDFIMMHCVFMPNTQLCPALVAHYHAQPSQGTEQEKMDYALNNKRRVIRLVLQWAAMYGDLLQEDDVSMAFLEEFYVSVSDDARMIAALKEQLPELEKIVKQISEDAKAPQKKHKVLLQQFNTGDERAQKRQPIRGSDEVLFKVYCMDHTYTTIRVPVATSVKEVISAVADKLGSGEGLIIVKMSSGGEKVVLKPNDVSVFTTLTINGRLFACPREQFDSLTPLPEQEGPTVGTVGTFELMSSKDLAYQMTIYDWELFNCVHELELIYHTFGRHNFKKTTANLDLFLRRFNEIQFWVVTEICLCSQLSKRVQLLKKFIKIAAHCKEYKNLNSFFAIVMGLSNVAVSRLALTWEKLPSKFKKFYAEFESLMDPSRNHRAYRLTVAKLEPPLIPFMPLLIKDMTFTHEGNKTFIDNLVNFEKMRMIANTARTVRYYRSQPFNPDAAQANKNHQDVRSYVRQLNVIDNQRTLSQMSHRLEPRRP

[2] = target: T1, Rap guanine nucleotide exchange factor 4; assay: Inhibition of Epac2 at 25 uM in presence of equal molar concentration of cAMP
Target sequence in this assay (Q8WZA2 whole entry, looked up): as the sequence (Q8WZA2 whole entry) above

[3] = target: T2, Rap guanine nucleotide exchange factor 3 (Homo sapiens) (UniProt O95398); assay: Inhibition of Epac1 at 25 uM in presence of equal molar concentration of cAMP
T2 sequence (whole entry): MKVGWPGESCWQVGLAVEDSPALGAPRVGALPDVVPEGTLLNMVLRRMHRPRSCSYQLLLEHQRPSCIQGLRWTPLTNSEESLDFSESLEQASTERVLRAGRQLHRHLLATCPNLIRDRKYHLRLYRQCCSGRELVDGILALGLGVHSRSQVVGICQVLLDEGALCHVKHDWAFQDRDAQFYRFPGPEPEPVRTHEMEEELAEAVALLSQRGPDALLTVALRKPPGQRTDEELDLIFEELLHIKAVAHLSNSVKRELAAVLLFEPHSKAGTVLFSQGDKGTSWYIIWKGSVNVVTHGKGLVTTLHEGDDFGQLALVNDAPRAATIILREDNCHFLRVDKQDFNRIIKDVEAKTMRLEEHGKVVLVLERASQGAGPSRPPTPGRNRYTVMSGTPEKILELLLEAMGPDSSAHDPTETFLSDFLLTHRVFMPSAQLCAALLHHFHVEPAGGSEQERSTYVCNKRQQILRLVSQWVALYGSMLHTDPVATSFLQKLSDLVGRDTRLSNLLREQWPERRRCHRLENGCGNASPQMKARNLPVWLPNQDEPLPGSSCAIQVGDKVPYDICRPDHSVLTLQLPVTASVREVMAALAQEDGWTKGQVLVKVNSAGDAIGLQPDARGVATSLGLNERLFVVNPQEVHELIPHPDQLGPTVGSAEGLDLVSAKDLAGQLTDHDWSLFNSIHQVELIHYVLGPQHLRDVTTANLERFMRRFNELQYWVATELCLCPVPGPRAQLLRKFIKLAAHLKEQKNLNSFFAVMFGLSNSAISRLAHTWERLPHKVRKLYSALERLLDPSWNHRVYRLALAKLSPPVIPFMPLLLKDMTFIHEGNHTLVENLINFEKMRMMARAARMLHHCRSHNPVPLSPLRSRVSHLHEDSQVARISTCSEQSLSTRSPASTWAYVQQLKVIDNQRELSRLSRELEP

[4] = Inhibition of PKA type1 activation at 25 uM
[5] = Inhibition of PKA type2 activation at 25 uM
[6] = target: T1, Rap guanine nucleotide exchange factor 4; assay: Inhibition of recombinant Epac2-mediated Akt phosphorylation at T308 expressed in 007-AM-stimulated HEK293 cells at 10 uM administered 5 mins prior to 007-AM by Western blot analysis; type: cell-based
Method in brief: (§1)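 HEK293/Epac1 or HEK293/Epac2 cells were pretreated, or not, with 10 μM antagonist for 5 min. They were then stimulated with 10 μM 007-AM, the membrane-permeable Epac-selective agonist. Cell lysates were immunoblotted with PKB antibodies specific for phospho-Ser473 and phospho-Thr308.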
Target sequence in this assay (Q8WZA2 whole entry, looked up): as the sequence (Q8WZA2 whole entry) above

[7] = target: T2, Rap guanine nucleotide exchange factor 3 (Homo sapiens); assay: Inhibition of recombinant Epac1-mediated Akt phosphorylation at S473 expressed in 007-AM-stimulated HEK293 cells at 10 uM administered 5 mins prior to 007-AM by Western blot analysis; type: cell-based; method in brief: as §1
[8] = target: T1, Rap guanine nucleotide exchange factor 4; assay: Inhibition of cAMP-mediated recombinant Epac2 GEF activity at 25 uM by fluorescence analysis in presence of cAMP
Target sequence in this assay (Q8WZA2 whole entry, looked up): as the sequence (Q8WZA2 whole entry) above

[9] = target: T1, Rap guanine nucleotide exchange factor 4; assay: Inhibition of recombinant Epac2-mediated Akt phosphorylation at S473 expressed in 007-AM-stimulated HEK293 cells at 10 uM administered 5 mins prior to 007-AM by Western blot analysis; type: cell-based; method in brief: as §1
Target sequence in this assay (Q8WZA2 whole entry, looked up): as the sequence (Q8WZA2 whole entry) above

[10] = target: T2, Rap guanine nucleotide exchange factor 3 (Homo sapiens); assay: Inhibition of recombinant Epac1-mediated Akt phosphorylation at T308 expressed in 007-AM-stimulated HEK293 cells at 10 uM administered 5 mins prior to 007-AM by Western blot analysis; type: cell-based; method in brief: as §1
[11] = target: T2, Rap guanine nucleotide exchange factor 3 (Homo sapiens); assay: Inhibition of recombinant Epac1-mediated Rap1-GDP exchange activity at 25 uM by fluorescence analysis in presence of cAMP

Compound: Cc1cc(C)c(CSc2nc(C3CCCCC3)c(C#N)c(=O)[nH]2)c(C)c1
- IC50 [1]: 11.6 µM

Compound: Cc1ccc(C)c(CSc2nc(C3CCN(C)CC3)c(C#N)c(=O)[nH]2)c1
- IC50 [1]: 127 µM

Compound: Cc1ccc(C)c(CSc2nc(C3CCNCC3)c(C#N)c(=O)[nH]2)c1
- IC50 [1]: > 300 µM

Compound: N#Cc1c(C2CCCCC2)nc(Nc2ccc(Cl)cc2)[nH]c1=O
- IC50 [1]: > 300 µM

Compound: N#Cc1c(C2CCCCC2)nc(Nc2ccccc2)[nH]c1=O
- IC50 [1]: > 300 µM

Compound: N#Cc1c(C2CCCCC2)nc(SCc2ccccc2)[nH]c1=O
- IC50 [1]: 30.5 µM

Compound: N#Cc1c(C2CCCCC2)nc(S)[nH]c1=O
- IC50 [1]: > 300 µM

Compound: Cc1ccc(CSc2nc(C3CCCCC3)c(C#N)c(=O)[nH]2)cc1
- IC50 [1]: 38.7 µM

Compound: Cc1ccc(C)c(CSc2nc(C(C)C)c(C#N)c(=O)[nH]2)c1
- IC50 [1]: 12.7 µM

Compound: Cc1cc(C)cc(CSc2nc(C3CCCCC3)c(C#N)c(=O)[nH]2)c1
- IC50 [1]: 7 µM

Compound: N#Cc1c(C2CCCCC2)nc(SCC(=O)O)[nH]c1=O
- IC50 [1]: > 300 µM

Compound: Cc1ccc(C)c(CSc2nc(C3CCCCC3)c(C#N)c(=O)[nH]2)c1
- inhibition [2]: Active
- inhibition [3]: Active
- inhibition [4]: inactive
- inhibition [5]: inactive
- IC50 [1]: 8.4 µM

Compound: O=S(=O)(NCCNC/C=C/c1ccc(Br)cc1)c1cccc2cnccc12
- inhibition [4]: Active
- inhibition [5]: Active

Compound: Cc1ccc(C)c(CSc2nc(C3CC3)c(C#N)c(=O)[nH]2)c1
- inhibition [6]: Active
- inhibition [7]: Active
- inhibition [4]: inactive
- inhibition [8]: Active
- inhibition [5]: inactive
- inhibition [9]: Active
- IC50 [1]: 4 µM
- inhibition [10]: Active

Compound: Cc1ccc(CSc2nc(C3CCCCC3)c(C#N)c(=O)[nH]2)c(C)c1
- IC50 [1]: 15.7 µM

Compound: Cc1ccc(NC(=O)CSc2nc(C3CCCCC3)c(C#N)c(=O)[nH]2)cc1
- IC50 [1]: > 300 µM

Compound: Cc1cc(C)c(NC(=O)CSc2nc(C3CCCCC3)c(C#N)c(=O)[nH]2)c(C)c1
- IC50 [1]: > 300 µM

Compound: Cc1ccc(C)c(CSc2nc(C3CCCC3)c(C#N)c(=O)[nH]2)c1
- inhibition [11]: Active
- inhibition [6]: Active
- inhibition [7]: Active
- inhibition [4]: inactive
- inhibition [8]: Active
- inhibition [5]: inactive
- inhibition [9]: Active
- IC50 [1]: 5.9 µM
- inhibition [10]: Active

Compound: N#Cc1c(C2CCCCC2)nc(SCC(=O)Nc2ccccc2)[nH]c1=O
- IC50 [1]: > 300 µM

Reference: ChEMBL document CHEMBL2029310 (Bioorg Med Chem Lett, 2012)
